The text below walks through data of ChEMBL document CHEMBL1155279, “1,5-Diaryl-2-ethyl pyrrole derivatives as antimycobacterial agents: design, synthesis, and microbiological evaluation” (Eur J Med Chem, 2009).

What is called MIC is the smallest concentration in the dilution series that meets the test's criterion for growth inhibition.

Data set [1] concerns Mycobacterium tuberculosis. Nature of the data set: Antimycobacterial activity against Mycobacterium tuberculosis CIP 103471 by twofold agar dilution method. It counts as functional. The gist of the method: (§1)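 Twofold agar dilution in Middlebrook 7H11 agar with 10% OADC (oleic acid, albumin, dextrose). Compounds dissolved in DMSO at 5 mg/mL (one in ethanol at 6 mg/mL), stock, stored cold. MIC determined for each strain. Strains: M. tuberculosis CIP 103471, H37Rv ATCC 27294, rifampicin-resistant ATCC 35838, M. avium CIP 103317.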

Data set [2] relates to Mycobacterium tuberculosis. Nature of the data set: Antimycobacterial activity against Mycobacterium tuberculosis H37Rv by twofold agar dilution method. The class given is functional. In outline:
as §1
A general note: In agar dilution the substance is mixed into plates at graded concentrations.

Data set [3] has as its system Mycobacterium avium. The data set can be described thus: Antimycobacterial activity against Mycobacterium avium CIP 103317 by twofold agar dilution method. The class given is functional. The gist of the method:
as §1

A short description of data set [4]: Cytotoxicity against african green monkey Vero cells after 72 hrs. It counts as cell-based. The conditions noted are these: chlorocebus sabaeus. In outline: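 Vero cells exposed to compounds (stocks 5 mg/mL in DMSO; one compound 6 mg/mL in ethanol). After 72 h incubation, cells examined microscopically for morphological changes. Maximum non-toxic dose (MNTD) taken as the highest drug concentration producing no morphological change.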

Data set [5] is described as follows: Protection index, ratio of MNTD for african green monkey Vero cells to MIC for Mycobacterium tuberculosis CIP 103471. The class given is functional. The gist of the method:
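Vero cells exposed to drug; after 72 h of incubation, morphology was checked microscopically. MNTD is the highest concentration with no morphological change. PI = MNTD/MIC, with MIC from twofold agar dilution in Middlebrook 7H11 + 10% OADC against M. tuberculosis CIP 103471.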

The structures appear in SMILES notation. In brackets after ≈: the same amount, converted by molar mass. Bounds are passed on as bounds.

As for `CCc1c(CN2CCSCC2)cc(-c2ccc(F)cc2)n1-c1ccccc1F`, the MIC was 2 µg/mL (≈ 5.02 µM) in data set [1], 2 µg/mL (≈ 5.02 µM) in data set [2] and 8 µg/mL (≈ 20.1 µM) in data set [3]. The same compound returned an MNTC at 72 h in data set [4] of 8 µg/mL. In addition, the PI in data set [5] is 4.

In turn, `Cc1c(CN2CCSCC2)cc(-c2ccccc2)n1-c1ccc(F)cc1` registered an MIC in data set [1] of 0.4 µg/mL (≈ 1.09 µM). Also, in data set [5], the PI is reported as 20.

Consider `CCc1c(CN2CCSCC2)cc(-c2ccccc2)n1-c1ccc(F)cc1`, for which the figures for the MIC in data set [1], in data set [2] and in data set [3] were 2 µg/mL (≈ 5.26 µM), 4 µg/mL (≈ 10.5 µM) and 16 µg/mL (≈ 42 µM), respectively. In addition, in data set [4], the MNTC at 72 h was determined as 16 µg/mL. Further, in data set [5], the PI is given as 8.

In turn, `Cc1c(CN2CCSCC2)cc(-c2ccccc2)n1-c1ccccc1` had an MIC in data set [1] of 1 µg/mL (≈ 2.87 µM). Besides, in data set [5], the PI turned out to be 32.

Consider `CN[C@@H]1[C@H](O[C@H]2[C@H](O[C@H]3[C@H](O)[C@@H](O)[C@H](N=C(N)N)[C@@H](O)[C@@H]3N=C(N)N)O[C@@H](C)[C@]2(O)C=O)O[C@@H](CO)[C@H](O)[C@H]1O` [STREPTOMYCIN], for which the results for the MIC in data set [1], in data set [2] and in data set [3] were 0.5 µg/mL (≈ 0.86 µM), 0.5 µg/mL (≈ 0.86 µM) and 8 µg/mL (≈ 13.8 µM), respectively. Further, the MNTC at 72 h in data set [4] is 128 µg/mL. For the same compound, in data set [5], the PI was 256.

As to `Cc1c(CN2CCN(C)CC2)cc(-c2ccc(Cl)cc2)n1-c1ccc(Cl)cc1`, the values for the MIC in data set [1], in data set [2] and in data set [3] were 1 µg/mL (≈ 2.41 µM), 1 µg/mL (≈ 2.41 µM) and 0.5 µg/mL (≈ 1.21 µM), respectively. The compound further registered an MNTC at 72 h in data set [4] of 4 µg/mL. The PI in data set [5] amounted to 4.

Take `CCc1c(CN2CCN(C)CC2)cc(-c2ccc(Cl)cc2)n1-c1ccc(Cl)cc1`: the MIC came to 2 µg/mL (≈ 4.67 µM) in data set [1], 4 µg/mL (≈ 9.34 µM) in data set [2] and 4 µg/mL (≈ 9.34 µM) in data set [3]. Besides, the MNTC at 72 h in data set [4] was found to be 8 µg/mL. In addition, the PI in data set [5] is on record as 4.

`Cc1c(CN2CCSCC2)cc(-c2ccc(F)cc2)n1-c1ccccc1F` yielded a minimal inhibitory concentration (MIC) in data set [1] of 0.5 µg/mL (≈ 1.3 µM). Also, the PI in data set [5] is 16.

Consider `CCc1c(CN2CCSCC2)cc(-c2ccccc2F)n1-c1ccccc1F`, for which the values for the MIC in data set [1], in data set [2] and in data set [3] were 4 µg/mL (≈ 10 µM), 8 µg/mL (≈ 20.1 µM) and 16 µg/mL (≈ 40.1 µM), respectively. The MNTC at 72 h in data set [4] came out at 8 µg/mL. For the same compound, the PI in data set [5] is given as 2.

For the compound `CCc1c(CN2CCSCC2)cc(-c2ccccc2)n1-c1ccccc1`, the MIC stood at 2 µg/mL (≈ 5.52 µM) in data set [1], 4 µg/mL (≈ 11 µM) in data set [2] and 8 µg/mL (≈ 22.1 µM) in data set [3]. Also, the MNTC at 72 h in data set [4] turned out to be 16 µg/mL. Also, the PI in data set [5] worked out at 8.

`CO[C@H]1/C=C/O[C@@]2(C)Oc3c(C)c(O)c4c(O)c(c(/C=N/N5CCN(C)CC5)c(O)c4c3C2=O)NC(=O)/C(C)=C\C=C\[C@H](C)[C@H](O)[C@@H](C)[C@@H](O)[C@@H](C)[C@H](OC(C)=O)[C@@H]1C` [RIFAMPIN]: the MIC in data set [1], in data set [2] and in data set [3] was 0.25 µg/mL (≈ 0.304 µM) in each case. The compound further returned an MNTC at 72 h in data set [4] of 64 µg/mL. Further, in data set [5], the PI is reported as 256.

As for `CCc1c(CN2CCSCC2)cc(-c2ccc(F)cc2)n1-c1ccccc1`, the MIC in data set [1] was 1 µg/mL (≈ 2.63 µM); in data set [2], 1 µg/mL (≈ 2.63 µM); in data set [3] it was 8 µg/mL (≈ 21 µM). This compound registered an MNTC at 72 h in data set [4] of 8 µg/mL. Moreover, in data set [5], the PI is listed as 8.

Consider `Cc1c(CN2CCSCC2)cc(-c2ccccc2F)n1-c1ccccc1F`, for which the lowest concentration to inhibit growth in data set [1] (MIC) was 1 µg/mL (≈ 2.6 µM). Further, in data set [5], the PI was determined as 32.

Consider `CCc1c(CN2CCSCC2)cc(-c2ccc(F)cc2)n1-c1ccc(F)cc1`, for which the MIC in data set [1] and in data set [3] was 16 µg/mL (≈ 40.1 µM) throughout. Also, the MNTC at 72 h in data set [4] was found to be 8 µg/mL. The PI in data set [5] is 0.5.

`Cc1c(CN2CCSCC2)cc(-c2ccc(F)cc2)n1-c1ccccc1`: in data set [1], inhibition of growth (MIC) required 0.5 µg/mL (≈ 1.36 µM). In addition, the PI in data set [5] is reported as 8.

`Cc1ccc(-c2cc(CN3CCSCC3)c(C)n2-c2ccc(F)cc2)cc1` returned a minimal inhibitory concentration (MIC) in data set [1] of 0.25 µg/mL (≈ 0.657 µM). Moreover, the PI in data set [5] came out at 256.

In data set [1], `Cc1c(CN2CCSCC2)cc(-c2ccc(F)cc2)n1-c1ccc(F)cc1` registered an MIC of 1 µg/mL (≈ 2.6 µM). Also, the PI in data set [5] is recorded as 8.

Take `CCc1c(CN2CCSCC2)cc(-c2ccc(C)cc2)n1-c1ccc(F)cc1`: the MIC in data set [1] turned out to be 0.25 µg/mL (≈ 0.634 µM); in data set [2], 0.25 µg/mL (≈ 0.634 µM); in data set [3], 16 µg/mL (≈ 40.6 µM). In data set [4], the MNTC at 72 h is greater than 128 µg/mL. The PI in data set [5] is given as greater than 512.
